Test results from ChEMBL document CHEMBL1147722, “Discovery of proline sulfonamides as potent and selective hepatitis C virus NS5b polymerase inhibitors. Evidence for a new NS5b polymerase binding site” (J Med Chem, 2006).

Tests used:
[1] = target: RNA-directed RNA polymerase (Hepacivirus hominis, UniProt O39930); assay: Inhibition of HCV NS5B RNA dependent RNA polymerase
DNA polymerase beta = DNA polymerase beta (Homo sapiens, UniProt P06746); assay: Inhibition of human polymerase beta
[2] = target: Human immunodeficiency virus type 1 reverse transcriptase (Human immunodeficiency virus 1, UniProt Q72547); assay: Inhibition of HIV reverse transcriptase
NS3 = NS3 (Hepatitis C virus, UniProt A3EZJ3); assay: Inhibition of HCV helicase; design: species or system Hepacivirus hominis
NS3, sequence (A3EZJ3 whole entry): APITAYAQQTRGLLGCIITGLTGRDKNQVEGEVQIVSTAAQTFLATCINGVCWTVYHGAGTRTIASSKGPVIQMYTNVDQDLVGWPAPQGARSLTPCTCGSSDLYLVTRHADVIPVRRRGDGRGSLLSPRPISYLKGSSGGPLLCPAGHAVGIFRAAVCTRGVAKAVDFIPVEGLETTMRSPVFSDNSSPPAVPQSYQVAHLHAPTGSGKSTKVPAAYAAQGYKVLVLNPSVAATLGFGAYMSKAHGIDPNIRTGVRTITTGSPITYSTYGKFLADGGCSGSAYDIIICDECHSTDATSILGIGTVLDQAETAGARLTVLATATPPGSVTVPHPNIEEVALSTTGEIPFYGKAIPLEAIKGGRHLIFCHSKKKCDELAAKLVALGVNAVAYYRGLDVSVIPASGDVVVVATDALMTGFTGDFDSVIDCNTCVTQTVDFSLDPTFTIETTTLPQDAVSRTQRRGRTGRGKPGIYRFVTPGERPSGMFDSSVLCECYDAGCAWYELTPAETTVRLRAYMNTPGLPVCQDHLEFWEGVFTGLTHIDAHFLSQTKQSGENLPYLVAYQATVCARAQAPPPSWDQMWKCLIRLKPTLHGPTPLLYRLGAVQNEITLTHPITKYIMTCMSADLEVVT

Vero = assay: Cytotoxicity against Vero cell line; format: functional, cell-based; settings: Chlorocebus sabaeus
How it was run: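 Cytotoxicity read by MTS assay on actively growing cells: Vero cells for line 1, clone A cells for line 2. IC50 was determined in each assay.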

[3] = Permeability at pH 7.4 by PAMPA assay; format: ADME; settings: read-out: permeability
[4] = Permeability from apical to basolateral side of the Caco-2 cell; format: ADME, cell-based; settings: human, read-out: permeability

RNA-directed RNA polymerase, sequence (O39930 whole entry): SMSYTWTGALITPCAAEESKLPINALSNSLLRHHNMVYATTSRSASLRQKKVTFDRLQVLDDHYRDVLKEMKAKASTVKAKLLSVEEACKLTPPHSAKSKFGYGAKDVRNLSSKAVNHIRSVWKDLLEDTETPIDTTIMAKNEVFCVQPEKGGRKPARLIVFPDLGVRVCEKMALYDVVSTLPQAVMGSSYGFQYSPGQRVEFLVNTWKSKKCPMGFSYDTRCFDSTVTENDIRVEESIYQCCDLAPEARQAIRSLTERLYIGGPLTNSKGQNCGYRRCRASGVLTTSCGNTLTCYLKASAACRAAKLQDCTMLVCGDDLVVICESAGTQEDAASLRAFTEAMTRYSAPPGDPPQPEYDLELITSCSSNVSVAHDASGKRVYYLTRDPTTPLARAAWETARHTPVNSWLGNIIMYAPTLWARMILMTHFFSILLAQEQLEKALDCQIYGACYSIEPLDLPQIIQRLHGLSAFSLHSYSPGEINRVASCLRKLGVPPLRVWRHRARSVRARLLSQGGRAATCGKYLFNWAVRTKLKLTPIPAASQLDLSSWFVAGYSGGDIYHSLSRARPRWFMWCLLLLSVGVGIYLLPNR

IC50 [1] | SMILES | further results
2000 nM | O=C(O)[C@@H]1CCCCN1S(=O)(=O)c1cc(Cl)cc(Cl)c1O | 
770 nM | O=C(O)[C@@H]1CCCN1S(=O)(=O)c1cc(Cl)cc(Cl)c1O | 
560 nM | O=S(=O)(c1cc(Cl)cc(Cl)c1O)N1CCC[C@H]1c1nn[nH]n1 | 
7900 nM | O=C(O)[C@H]1CCCN1S(=O)(=O)c1cc(Cl)cc(Cl)c1O | 
7100 nM | O=C(O)[C@H]1CCCCN1S(=O)(=O)c1cc(Cl)cc(Cl)c1O | 
4800 nM | O=S(=O)(c1cc(Cl)cc(Cl)c1O)N1CCCC1 | 
1400 nM | N#C[C@@H]1CCCN1S(=O)(=O)c1cc(Cl)cc(Cl)c1O | 

The next lines start with the molecule.

SMILES | IC50 [1] | further results
COC(=O)[C@@H]1CCCN1S(=O)(=O)c1cc(Cl)cc(Cl)c1O | > 20000 nM | 
Nc1ccccc1S(=O)(=O)N1CCC[C@H]1C(=O)O | > 20000 nM | 
O=C(O)C1CSCN1S(=O)(=O)c1cc(Cl)cc(Cl)c1O (single isomer, unassigned; 34) | 1700 nM | 
CC(=O)Nc1cc(C)c(Cl)cc1S(=O)(=O)N1CCC[C@H]1C(=O)O | > 20000 nM | 
Cc1cc(NC(=O)c2ccccc2)c(S(=O)(=O)N2CCC[C@H]2C(=O)O)cc1Cl | > 20000 nM | 
Cc1cc(N)c(S(=O)(=O)N2CCC[C@H]2C(=O)O)cc1Cl | 5950 nM | 
Cc1cc(S(=O)(=O)N2CCC[C@H]2C(=O)O)c(N)cc1Cl |  | IC50 (DNA polymerase beta): > 100 µM; IC50 [2]: > 100 µM; IC50 (NS3): > 75 µM
O=C(O)[C@@H]1CCCN1S(=O)(=O)c1cc(Cl)c(Cl)c(Cl)c1O | 80 nM | IC50 (Vero): > 100 µM; Papp [3]: 0.02 ×10⁻⁶ cm/s; Papp A→B [4]: 0.4 ×10⁻⁶ cm/s
O=C(O)[C@@H]1CCCN1S(=O)(=O)c1cc(Cl)cc(Br)c1O | 260 nM | 
O=C(O)[C@@H]1CCCN1S(=O)(=O)c1cc(Cl)cc(Cl)c1 | > 20000 nM | 
O=C(O)C1CSCN1S(=O)(=O)c1cc(Cl)cc(Cl)c1O (single isomer, unassigned; 33) | 240 nM | 
O=C(O)[C@@H]1CCCN1S(=O)(=O)c1cc(F)cc(Cl)c1O | 2100 nM | 
